Measurements published in ChEMBL document CHEMBL2069182, “Discovery and optimization of a novel series of GPR142 agonists for the treatment of type 2 diabetes mellitus” (Bioorg Med Chem Lett, 2012).

How the values were obtained:
[1] = biological target: T1, Probable G-protein coupled receptor 142 (Homo sapiens, UniProt Q7Z601); assay: Agonist activity at human GPR142 expressed in HEK293 cells assessed as inositol phosphate accumulation using [3H]-inositol after 1 hr by scintillation counting; assay type: functional, cell-based
T1 sequence (Q7Z601 whole entry): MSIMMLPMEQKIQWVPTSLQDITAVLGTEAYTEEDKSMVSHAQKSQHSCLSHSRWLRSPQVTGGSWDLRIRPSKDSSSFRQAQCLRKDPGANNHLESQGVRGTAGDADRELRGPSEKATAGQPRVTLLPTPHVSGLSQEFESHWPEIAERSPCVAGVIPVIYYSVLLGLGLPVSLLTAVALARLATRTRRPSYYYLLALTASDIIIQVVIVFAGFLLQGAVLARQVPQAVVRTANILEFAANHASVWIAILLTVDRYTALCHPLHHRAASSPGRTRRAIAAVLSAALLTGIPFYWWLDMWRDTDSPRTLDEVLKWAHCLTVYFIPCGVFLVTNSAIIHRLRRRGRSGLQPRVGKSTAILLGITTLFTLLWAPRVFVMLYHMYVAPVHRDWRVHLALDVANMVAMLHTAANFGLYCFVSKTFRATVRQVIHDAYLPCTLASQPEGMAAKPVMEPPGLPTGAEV
Method in brief: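 HEK293 cells plated at 25,000/well, next day (80–90% confluent) transfected with 100 ng receptor plasmid per well by Lipofectamine; after 6 h switched to inositol-free DMEM/10% dialyzed FCS with 1 µCi/mL [3H]-inositol overnight. Washed in HBSS, then compound dilutions (DMSO) in HBSS/0.01% BSA plus 10 mM LiCl, 37 °C, 1 h. Lysed in ice-cold 20 mM formic acid, 4 °C 5 h, then yttrium silicate SPA beads, scintillation counting. Emax as % of maximal response to 10 mM tryptophan.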

[2] = biological target: T2, Probable G-protein coupled receptor 142 (Homo sapiens) (UniProt Q7Z601); assay: Agonist activity at human GPR142 expressed in HEK293 cells assessed as inositol phosphate accumulation using [3H]-inositol after 1 hr by scintillation counting relative to tryptophan; assay type: functional, cell-based
T2 sequence (whole entry): T1 sequence (Q7Z601 whole entry)
Method in brief: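 HEK293 cells on poly-D-lysine were transfected next day with 100 ng receptor plasmid/well, then labelled overnight with 1 µCi/mL [3H]-inositol in inositol-free DMEM/10% dialyzed FCS. Cells got graded compound in HBSS/0.01% BSA with 10 mM LiCl for 1 h at 37 °C. They were lysed in ice-cold 20 mM formic acid and counted with yttrium silicate SPA beads. EC50 given; Emax as % of maximal tryptophan response at 10 mM.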

[3] = biological target: T1, Probable G-protein coupled receptor 142; assay: Agonist activity at human GPR142 expressed in HEK293 cells assessed as inositol phosphate accumulation using [3H]-inositol after 1 hr by scintillation counting in presence of human serum; assay type: functional, cell-based
Method in brief: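 Same transfected HEK293 [3H]-inositol IP accumulation protocol as buffer assay, but compound incubation (10 mM LiCl, 37 °C, 1 h) run in 100% human serum instead of HBSS/0.01% BSA. Formic acid lysis, SPA bead scintillation read-out. Emax expressed as % of maximal 10 mM tryptophan response.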

[4] = biological target: T2, Probable G-protein coupled receptor 142 (Homo sapiens); assay: Agonist activity at human GPR142 expressed in HEK293 cells assessed as inositol phosphate accumulation using [3H]-inositol after 1 hr by scintillation counting in presence of human serum relative to tryptophan; assay type: functional, cell-based
Method in brief: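 Transiently transfected HEK293 cells were labelled overnight with 1 µCi/mL tritiated inositol, then given graded compound in 100% human serum (in place of HBSS/0.01% BSA) with 10 mM LiCl for 1 h at 37 °C. Lysis was in ice-cold 20 mM formic acid, with SPA-bead scintillation read-out. EC50 given; Emax as % of maximal tryptophan response.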

CYP3A4 = CYP3A4 (Homo sapiens, UniProt P08684); assay: Inhibition of CYP3A4 at 3 uM; assay type: ADME
Chain of CYP3A4 (P08684 whole entry): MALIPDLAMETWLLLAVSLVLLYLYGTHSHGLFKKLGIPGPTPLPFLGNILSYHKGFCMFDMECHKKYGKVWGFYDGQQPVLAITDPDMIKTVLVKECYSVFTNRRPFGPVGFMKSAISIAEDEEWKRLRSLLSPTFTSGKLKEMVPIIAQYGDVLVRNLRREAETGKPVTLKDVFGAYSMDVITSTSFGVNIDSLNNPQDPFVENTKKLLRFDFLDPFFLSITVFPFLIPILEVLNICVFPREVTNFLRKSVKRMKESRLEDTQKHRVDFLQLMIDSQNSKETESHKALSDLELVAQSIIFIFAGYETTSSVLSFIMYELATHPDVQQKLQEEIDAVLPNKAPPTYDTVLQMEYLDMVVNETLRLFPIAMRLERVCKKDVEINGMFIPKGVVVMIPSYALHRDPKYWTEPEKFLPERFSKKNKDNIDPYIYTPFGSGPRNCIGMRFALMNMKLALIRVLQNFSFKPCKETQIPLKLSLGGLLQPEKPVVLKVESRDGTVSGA

CYP2D6 = CYP2D6 (Homo sapiens, UniProt P10635); assay: Inhibition of CYP2D6 at 3 uM; assay type: ADME
Chain of CYP2D6 (P10635 whole entry): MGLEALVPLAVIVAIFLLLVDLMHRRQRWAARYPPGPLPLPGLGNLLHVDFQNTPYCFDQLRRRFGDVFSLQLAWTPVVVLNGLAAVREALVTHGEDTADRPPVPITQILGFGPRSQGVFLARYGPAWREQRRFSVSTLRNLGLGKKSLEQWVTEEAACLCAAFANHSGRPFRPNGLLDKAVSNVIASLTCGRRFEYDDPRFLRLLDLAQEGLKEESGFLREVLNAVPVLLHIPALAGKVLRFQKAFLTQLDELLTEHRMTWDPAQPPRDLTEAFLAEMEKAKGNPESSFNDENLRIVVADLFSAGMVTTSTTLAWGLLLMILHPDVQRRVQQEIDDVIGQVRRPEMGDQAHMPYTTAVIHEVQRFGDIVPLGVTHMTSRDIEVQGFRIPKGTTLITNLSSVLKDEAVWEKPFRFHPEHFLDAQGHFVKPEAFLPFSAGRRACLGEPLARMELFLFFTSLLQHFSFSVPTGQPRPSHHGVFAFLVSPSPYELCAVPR

Cytochrome P450 3A4 = Cytochrome P450 3A4 (Homo sapiens, UniProt P08684); assay: Inhibition of CYP3A4; assay type: ADME
Chain of Cytochrome P450 3A4 (P08684 whole entry): as the sequence (P08684 whole entry) above

Cytochrome P450 2D6 = Cytochrome P450 2D6 (Homo sapiens, UniProt P10635); assay: Inhibition of CYP2D6; assay type: ADME
Chain of Cytochrome P450 2D6 (P10635 whole entry): as the sequence (P10635 whole entry) above

Rattus norvegicus = assay: Clearance in rat at 0.5 mg/kg, iv; assay type: ADME, organism-based; set-up: dose 0.5 mg/kg, route intravenous; details: in vivo
Method in brief: (§1)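 Rats dosed iv at 0.5 mg/kg; clearance, steady-state volume of distribution and mean residence time derived.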

[5] = Volume of distribution at steady state in rat at 0.5 mg/kg, iv; assay type: ADME, organism-based; set-up: dose 0.5 mg/kg, route intravenous; details: in vivo, read-out: Vdss; method in brief: as §1
[6] = Mean residence time in rat at 0.5 mg/kg, iv; assay type: ADME, organism-based; set-up: dose 0.5 mg/kg, route intravenous; details: in vivo; method in brief: as §1
[7] = Oral bioavailability in rat at 2 mg/kg; assay type: ADME, organism-based; details: in vivo
Method in brief: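 Rats given 2.0 mg/kg po; bioavailability (%F) determined against iv dosing at 0.5 mg/kg.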

[8] = Metabolic stability in rat liver microsomes assessed as compound remaining after 30 mins; assay type: ADME, Microsome; details: read-out: Stability
Method in brief: (§2)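 Human or rat liver microsomes incubated with compound for 30 min; percent parent remaining quantified by LC/MS in a high-throughput format.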

[9] = Metabolic stability in human liver microsomes assessed as compound remaining after 30 mins; assay type: ADME, Microsome; details: read-out: Stability; method in brief: as §2
[10] = Induction of insulin secretion in mouse pancreatic islets in presence of 16.7 mM of glucose; assay type: functional; details: Pancreatic islet
Method in brief: (§3)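 Isolated mouse islets stimulated in 16.7 mM glucose with 0.625% HSA and 1% DMSO; insulin secretion measured, Emax reported as percentage.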

[11] = Induction of insulin secretion in mouse pancreatic islets in presence of 16.7 mM of glucose relative to control; assay type: functional; details: Pancreatic islet; method in brief: as §3
Cytochrome P450 2C9 = Cytochrome P450 2C9 (Homo sapiens, UniProt P11712); assay: Inhibition of CYP2C9; assay type: ADME
Chain of Cytochrome P450 2C9 (P11712 whole entry): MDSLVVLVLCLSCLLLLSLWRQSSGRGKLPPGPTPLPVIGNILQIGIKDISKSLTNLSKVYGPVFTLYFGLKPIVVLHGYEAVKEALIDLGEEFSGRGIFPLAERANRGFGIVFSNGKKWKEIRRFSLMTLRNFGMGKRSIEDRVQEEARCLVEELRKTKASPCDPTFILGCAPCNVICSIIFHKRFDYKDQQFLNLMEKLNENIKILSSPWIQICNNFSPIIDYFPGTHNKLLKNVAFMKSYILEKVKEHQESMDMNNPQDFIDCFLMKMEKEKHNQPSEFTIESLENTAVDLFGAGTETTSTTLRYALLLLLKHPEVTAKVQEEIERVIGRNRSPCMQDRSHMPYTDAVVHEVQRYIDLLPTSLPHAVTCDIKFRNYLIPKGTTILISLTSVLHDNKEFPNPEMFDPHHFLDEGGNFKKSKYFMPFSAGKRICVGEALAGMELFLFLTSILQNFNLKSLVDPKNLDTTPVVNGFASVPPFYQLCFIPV

Hepatocyte = assay: Clearance in rat hepatocytes assessed per 10^-6 cells; assay type: ADME, cell-based
[12] = Half life in rat hepatocytes; assay type: ADME, cell-based, Liver, Hepatocyte
[13] = biological target: T3, Probable G-protein coupled receptor 142 (Mus musculus, UniProt Q7TQN9); assay: Agonist activity at mouse GPR142 assessed as inositol phosphate accumulation; assay type: functional
T3 sequence (Q7TQN9 whole entry): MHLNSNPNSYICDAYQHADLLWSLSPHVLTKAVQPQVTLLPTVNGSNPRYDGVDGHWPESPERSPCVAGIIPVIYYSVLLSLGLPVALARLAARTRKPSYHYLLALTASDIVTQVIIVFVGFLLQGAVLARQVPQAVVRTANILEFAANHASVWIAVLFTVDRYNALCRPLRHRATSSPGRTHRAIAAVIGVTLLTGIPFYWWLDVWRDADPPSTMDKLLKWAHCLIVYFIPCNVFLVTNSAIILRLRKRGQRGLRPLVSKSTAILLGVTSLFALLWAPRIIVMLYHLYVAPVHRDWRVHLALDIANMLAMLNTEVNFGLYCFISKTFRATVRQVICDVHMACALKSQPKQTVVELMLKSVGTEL

Row | EC50 [1] [nM] | Emax [2] [%] | inhibition at 3 µM (CYP3A4) [%] | inhibition at 3 µM (CYP2D6) [%] | Structure (SMILES) | other results
1 | 67 | 90 | 22 | 20 | Cc1cc(-c2c[nH]c(=O)c(NC(=O)[C@H](Cc3ccccc3)NCc3cscn3)c2)ccn1 | EC50 [3]: 290 nM; Emax [4]: 97%; IC50 (Cytochrome P450 3A4): > 30000 nM; IC50 (Cytochrome P450 2D6): > 30000 nM; clearance (Rattus norvegicus): 43.3 mL/min/kg; Vd [5]: 0.75 L/kg; MRT [6]: 18 min; bioavailability [7]: 19%; remaining at 0.5 h [8]: 11%; remaining at 0.5 h [9]: 10%
2 | > 33000 | 42 |  |  | N[C@@H](Cc1ccccc1Cl)C(=O)Nc1cc(-c2ccncc2)c[nH]c1=O | 
3 | 93 | 120 | 97 | 95 | O=C(Nc1cc(-c2ccncc2)c[nH]c1=O)[C@H](Cc1ccccc1)NCc1cscn1 | EC50 [3]: 500 nM; Emax [4]: 100%; EC50 [10]: 2700 nM; Emax [11]: 88%
4 | > 33000 | 50 |  |  | N[C@@H](Cc1cccc(Cl)c1)C(=O)Nc1cc(-c2ccncc2)c[nH]c1=O | 
5 | > 33000 |  |  |  | N[C@H](C(=O)Nc1cc(-c2ccncc2)c[nH]c1=O)c1ccccc1 | 
6 | 67 |  | 97 | 95 | O=C(Nc1cccc(-c2ccncc2)c1)[C@H](Cc1ccccc1)NCc1cscn1 | EC50 [3]: 970 nM
7 | > 33000 |  |  |  | O=C(CCc1ccccc1)Nc1cc(-c2ccncc2)c[nH]c1=O | 
8 | 6600 | 73 |  |  | Cc1ccc(C[C@H](N)C(=O)Nc2cc(-c3ccncc3)c[nH]c2=O)cc1 | 
9 | 830 | 97 |  |  | O=C(Nc1cc(-c2ccncc2)c[nH]c1=O)[C@H](Cc1ccccc1)NCc1ccccc1 | 
10 | > 33000 |  |  |  | CC(=O)N[C@@H](Cc1ccccc1)C(=O)Nc1cc(-c2ccncc2)c[nH]c1=O | 
11 | 760 | 106 |  |  | O=C(Nc1cc(-c2ccncc2)c[nH]c1=O)[C@H](Cc1ccccc1)NCC1CC1 | 
12 | 53 |  |  |  | COc1cc(NC(=O)[C@H](Cc2ccccc2)NCc2cscn2)cc(-c2ccncc2)c1 | EC50 [3]: 810 nM
13 | 200 |  | 18 | 29 | O=C(Nc1cc(-c2ccn[nH]2)c[nH]c1=O)[C@H](Cc1ccccc1)NCc1cscn1 | 
14 | 180 |  | 36 | 42 | Cn1cc(-c2cccc(NC(=O)[C@H](Cc3ccccc3)NCc3cscn3)c2)cn1 | 
15 | 1900 |  | 30 | 12 | Cn1ccc(-c2cccc(NC(=O)[C@H](Cc3ccccc3)NCc3cscn3)c2)n1 | 
16 | > 33000 | 30 |  |  | N[C@@H](CC1CCCCC1)C(=O)Nc1cc(-c2ccncc2)c[nH]c1=O | 
17 | 4600 | 79 |  |  | N#Cc1ccc(C[C@H](N)C(=O)Nc2cc(-c3ccncc3)c[nH]c2=O)cc1 | 
18 | 3300 |  | 24 | 36 | O=C(Nc1ccccc1)[C@H](Cc1ccccc1)NCc1cscn1 | 

Row | EC50 [1] [nM] | Emax [2] [%] | inhibition at 3 µM (CYP3A4) [%] | inhibition at 3 µM (CYP2D6) [%] | Structure (SMILES) | other results
19 | > 33000 |  |  |  | NCC(=O)Nc1cc(-c2ccncc2)c[nH]c1=O | 
20 | 780 | 67 |  |  | O=C(Nc1cc(-c2ccncc2)c[nH]c1=O)[C@H](Cc1ccccc1)NCCc1ccccc1 | 
21 | 110 |  |  |  | O=C(O)c1cc(NC(=O)[C@H](Cc2ccccc2)NCc2cscn2)cc(-c2ccncc2)c1 | EC50 [3]: 480 nM; IC50 (Cytochrome P450 3A4): > 30000 nM; IC50 (Cytochrome P450 2D6): > 30000 nM; IC50 (Cytochrome P450 2C9): > 30000 nM; clearance (Rattus norvegicus): 48.3 mL/min/kg; Vd [5]: 0.5 L/kg; MRT [6]: 12 min; bioavailability [7]: 0%; remaining at 0.5 h [8]: 74%; CLH (Hepatocyte): 18 µL/min; half-life [12]: 39 min
22 | 640 |  | 57 | 46 | O=C(Nc1cccc(-c2ccccc2)c1)[C@H](Cc1ccccc1)NCc1cscn1 | 
23 | 13000 | 93 |  |  | N[C@H](Cc1ccccc1)C(=O)Nc1cc(-c2ccncc2)c[nH]c1=O | 
24 | 230 |  | 24 | 21 | Cn1cc(-c2c[nH]c(=O)c(NC(=O)[C@H](Cc3ccccc3)NCc3cscn3)c2)cn1 | 
25 | 360 |  |  |  | O=C(Nc1nccc(-c2ccncc2)n1)[C@H](Cc1ccccc1)NCc1cscn1 | EC50 [3]: 290 nM
26 | 25000 | 40 |  |  | COc1ccc(C[C@H](N)C(=O)Nc2cc(-c3ccncc3)c[nH]c2=O)cc1 | 
27 | 3800 | 105 |  |  | N[C@@H](Cc1ccc(Cl)cc1)C(=O)Nc1cc(-c2ccncc2)c[nH]c1=O | 
28 | 67 |  | 59 | 36 | O=C(Nc1cccc(-c2cc[nH]n2)c1)[C@H](Cc1ccccc1)NCc1cscn1 | 
29 | 89 |  |  |  | COc1ccc(-c2ccncc2)cc1NC(=O)[C@H](Cc1ccccc1)NCc1cscn1 | EC50 [3]: 1000 nM
30 | 52 |  | 63 | 74 | Cc1cc(-c2cccc(NC(=O)[C@H](Cc3ccccc3)NCc3cscn3)c2)ccn1 | 
31 | 240 |  |  |  | COc1ccc(NC(=O)[C@H](Cc2ccccc2)NCc2cscn2)cc1-c1ccncc1 | EC50 [3]: 980 nM
32 | 4800 | 115 |  |  | N[C@@H](Cc1ccccc1)C(=O)Nc1cc(-c2ccncc2)c[nH]c1=O | EC50 [13]: 1400 nM
33 | 4200 | 102 |  |  | N[C@@H](Cc1ccc(F)cc1)C(=O)Nc1cc(-c2ccncc2)c[nH]c1=O | 
34 | 210 |  | 38 | 42 | Nc1cc(-c2cccc(NC(=O)[C@H](Cc3ccccc3)NCc3cscn3)c2)ccn1 | 
35 | 180 |  | 82 | 90 | O=C(Nc1cccc(-c2cn[nH]c2)c1)[C@H](Cc1ccccc1)NCc1cscn1 | 
